Molecules are shown by their SMILES. Active and inactive are the calls of the source. No cut-off for these calls is given here.

Results on one compound are retold here after ChEMBL document CHEMBL1152519, “Synthesis, structural activity-relationships, and biological evaluation of novel amide-based allosteric binding site antagonists in NR1A/NR2B N-methyl-D-aspartate receptors” (Bioorg Med Chem, 2009).

The target in data set [1] is T1, Glutamate NMDA receptor; Grin1/Grin2b (Rattus norvegicus) (UniProt P35439+Q00960). The experiment in a line: Antagonist activity at rat recombinant NR1/NR2B receptor expressed in Xenopus laevis oocytes assessed as voltage-independent inhibition of glutamate/glycine-induced current at 0.054 uM by two electrode voltage clamp method. It is filed as functional, cell-based. The settings on record: Oocyte. The gist of the method:
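Rat NR1/NR2B oocytes were voltage clamped and the current–voltage relation recorded for 50 μM glutamate plus 30 μM glycine, with and without 0.054 μM compound coapplied; n = 5.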
(In general: Two-electrode voltage clamp is typically applied to oocytes expressing channels or transporters.)

In data set [2] the target is Glutamate NMDA receptor; Grin1/Grin2b (Rattus norvegicus, UniProt P35439+Q00960). In words: Antagonist activity at wild type rat NR1/NR2B receptor expressed in Xenopus laevis oocytes assessed as inhibition of glutamate/glycine-induced current by two electrode voltage clamp method. Type of data set: functional, cell-based, Oocyte. The gist of the method: (§1)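 Xenopus oocytes expressing NR1/NR2 (wild type or amino terminal domain deletion mutant) recorded by TEVC at −40 mV, room temperature, pH 7.4–7.6, with EDTA 10 μM. Maximal glutamate/glycine applied alone, then with 5–8 successive compound concentrations. Leak-corrected; responses under 50 nA excluded. IC50 from fitted composite curve. NR1/NR2A oocytes were pre-incubated in 50 μM BAPTA-AM.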

Data set [3] in a line: Antagonist activity at rat NR1/NR2B receptor deltaATD mutant expressed in Xenopus laevis oocytes assessed as inhibition of glutamate/glycine-induced current by two electrode voltage clamp method. To be noted: Oocyte. It is filed as functional, cell-based. In outline:
as §1

For a further data set, the system named is Oocyte. In words: Antagonist activity at rat NR1/NR2B receptor deltaATD mutant expressed in Xenopus laevis oocytes assessed as inhibition of glutamate/glycine-induced current at 0.01 to 100 uM by two electrode voltage clamp method. Type of data set: functional, cell-based. In outline:
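Oocytes express NR1/NR2B amino-terminal-domain mutants (mouse D101A point mutant; rat ATD deletion). Concentration–effect curves were recorded by two-electrode voltage clamp at −40 mV and 23 °C, with 50 μM glutamate plus 30 μM glycine. Each step is compound plus agonists, expressed relative to agonists alone.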

Data set [4] has as its target Glutamate NMDA receptor; Grin1/Grin2a (Rattus norvegicus) (UniProt P35439+Q00959). In words: Antagonist activity at rat recombinant NR1/NR2A receptor expressed in Xenopus laevis oocytes assessed as inhibition of glutamate/glycine-induced current at 3 uM by two electrode voltage clamp method relative to control. Type of data set: functional, cell-based. To be noted: Oocyte. In outline: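 Xenopus oocytes injected with NR1-1a (3–5 ng) plus NR2A, 2B, 2C or 2D cRNA (7–10 ng), kept at 15 °C. Voltage clamp at −40 mV. Responses to 50 μM glutamate + 30 μM glycine with 3 μM compound, as % of response without compound. NR2A oocytes pre-loaded with 50 μM BAPTA-AM. Mean ± SEM, 4–10 oocytes; paired t-test.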

Data set [5] has as its target Glutamate receptor 1 (Rattus norvegicus) (UniProt P19490). In words: Antagonist activity at rat recombinant GluR1 expressed in Xenopus laevis oocytes assessed as inhibition of glutamate-induced current at 3 uM by two electrode voltage clamp method relative to control. Type of data set: functional, cell-based. To be noted: Oocyte. In outline: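 GluR1 homomers expressed from 5–10 ng cRNA in Xenopus oocytes. Clamped at −40 mV. Currents evoked by 100 μM glutamate with 3 μM compound, expressed as % of control without compound. Mean ± SEM, 4–10 oocytes; paired t-test.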

The target of data set [6] is Glutamate receptor ionotropic, kainate 2 (Rattus norvegicus) (UniProt P42260). The experiment in a line: Antagonist activity at rat recombinant GluR6 expressed in Xenopus laevis oocytes assessed as inhibition of concanavalin A/glutamate-induced current at 3 uM by two electrode voltage clamp method relative to control. It is filed as functional, cell-based. To be noted: Oocyte. In outline:
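Oocytes expressing homomeric GluR6 (5–10 ng cRNA) pretreated 5 min with 10 μM concanavalin-A. Currents evoked by 100 μM glutamate at −40 mV, with or without 3 μM compound, and given as percent of control. Mean ± SEM of 4–10 oocytes; paired t-test.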

The target of a further data set is hERG (KCNH2) (Homo sapiens, UniProt Q12809). The experiment in a line: Displacement of [3H]astemizole from human recombinant ERG expressed in HEK293 cells at 10 uM. Type of data set: cell-based. The settings on record: HEK293 cells expressing human recombinant ERG, probe [3H]astemizole, read-out: Activity. Background: In a radioligand displacement assay an active substance lowers the binding of a labelled ligand.
Chain of hERG (KCNH2) (Q12809 whole entry): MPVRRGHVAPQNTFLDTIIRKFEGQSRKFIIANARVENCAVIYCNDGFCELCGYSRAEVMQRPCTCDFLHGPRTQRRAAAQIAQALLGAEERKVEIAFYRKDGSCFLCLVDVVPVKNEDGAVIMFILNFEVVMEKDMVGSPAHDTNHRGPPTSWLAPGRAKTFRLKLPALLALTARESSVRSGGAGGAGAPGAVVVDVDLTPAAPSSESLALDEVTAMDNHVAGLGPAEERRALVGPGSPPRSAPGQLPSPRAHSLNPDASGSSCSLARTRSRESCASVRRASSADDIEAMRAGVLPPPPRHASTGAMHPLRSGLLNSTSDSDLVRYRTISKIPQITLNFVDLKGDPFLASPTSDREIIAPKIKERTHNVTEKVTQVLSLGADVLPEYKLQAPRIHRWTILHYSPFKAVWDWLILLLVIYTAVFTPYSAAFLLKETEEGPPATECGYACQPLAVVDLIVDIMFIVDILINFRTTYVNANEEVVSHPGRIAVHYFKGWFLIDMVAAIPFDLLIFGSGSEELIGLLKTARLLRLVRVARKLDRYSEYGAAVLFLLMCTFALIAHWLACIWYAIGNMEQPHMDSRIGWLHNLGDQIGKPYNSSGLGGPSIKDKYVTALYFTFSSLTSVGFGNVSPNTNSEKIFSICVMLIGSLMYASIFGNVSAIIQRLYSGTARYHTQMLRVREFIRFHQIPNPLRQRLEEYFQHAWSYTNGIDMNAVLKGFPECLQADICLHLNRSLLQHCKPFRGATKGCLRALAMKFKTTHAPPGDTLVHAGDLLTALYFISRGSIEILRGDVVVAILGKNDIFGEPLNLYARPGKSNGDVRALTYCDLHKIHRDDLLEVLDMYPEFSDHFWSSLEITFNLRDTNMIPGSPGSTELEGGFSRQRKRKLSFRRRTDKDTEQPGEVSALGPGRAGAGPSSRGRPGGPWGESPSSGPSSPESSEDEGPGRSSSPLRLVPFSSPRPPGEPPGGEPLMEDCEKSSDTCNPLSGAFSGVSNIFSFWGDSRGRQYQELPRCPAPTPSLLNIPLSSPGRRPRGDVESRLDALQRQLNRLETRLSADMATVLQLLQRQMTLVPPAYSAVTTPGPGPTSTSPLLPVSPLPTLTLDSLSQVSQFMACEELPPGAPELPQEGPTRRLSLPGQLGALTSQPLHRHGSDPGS

In data set [7] the target is Glutamate receptor ionotropic, NMDA 1/NMDA 2B (Mus musculus, UniProt P35438+Q01097). In words: Antagonist activity at mouse recombinant NR1/NR2B receptor expressed in frog oocytes assessed as inhibition of glutamate/glycine-induced current by two electrode voltage clamp method. Type of data set: functional, cell-based, Oocyte. In outline:
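Xenopus oocytes injected with 3–5 ng NR1 and 7–10 ng NR2 cRNA, kept in Barth's solution at 15 °C, recorded 2–7 d later at 23 °C under two-electrode voltage clamp at −40 mV. Bath was 90 NaCl, 1 KCl, 10 HEPES, 0.5 BaCl2 (mM), pH 7.4/7.6, plus 10 μM EDTA. Glutamate (50–100 μM) plus glycine 30 μM was applied, then 5–8 inhibitor concentrations. Leak-corrected; n = 11 oocytes from 2 frogs.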

Data set [8] concerns the target T1, Glutamate NMDA receptor; Grin1/Grin2b (Rattus norvegicus). The experiment in a line: Antagonist activity at rat recombinant NR1/NR2B receptor expressed in Xenopus laevis oocytes assessed as inhibition of glutamate/glycine-induced current at 3 uM by two electrode voltage clamp method. Type of data set: functional, cell-based. To be noted: Oocyte. In outline:
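Oocytes (stage V–VI, Xenopus laevis) injected with NR1 and NR2 cRNA, held 1–7 d at 15 °C. TEVC at −40 mV, 23 °C, in 90 NaCl/1 KCl/10 HEPES/0.5 BaCl2 (mM) plus 10 μM EDTA. Current to 50 μM glutamate plus 30 μM glycine with 3 μM compound, given as percent of control; 4–10 oocytes.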

Chain of Glutamate receptor 1 (Rattus norvegicus) (P19490 whole entry): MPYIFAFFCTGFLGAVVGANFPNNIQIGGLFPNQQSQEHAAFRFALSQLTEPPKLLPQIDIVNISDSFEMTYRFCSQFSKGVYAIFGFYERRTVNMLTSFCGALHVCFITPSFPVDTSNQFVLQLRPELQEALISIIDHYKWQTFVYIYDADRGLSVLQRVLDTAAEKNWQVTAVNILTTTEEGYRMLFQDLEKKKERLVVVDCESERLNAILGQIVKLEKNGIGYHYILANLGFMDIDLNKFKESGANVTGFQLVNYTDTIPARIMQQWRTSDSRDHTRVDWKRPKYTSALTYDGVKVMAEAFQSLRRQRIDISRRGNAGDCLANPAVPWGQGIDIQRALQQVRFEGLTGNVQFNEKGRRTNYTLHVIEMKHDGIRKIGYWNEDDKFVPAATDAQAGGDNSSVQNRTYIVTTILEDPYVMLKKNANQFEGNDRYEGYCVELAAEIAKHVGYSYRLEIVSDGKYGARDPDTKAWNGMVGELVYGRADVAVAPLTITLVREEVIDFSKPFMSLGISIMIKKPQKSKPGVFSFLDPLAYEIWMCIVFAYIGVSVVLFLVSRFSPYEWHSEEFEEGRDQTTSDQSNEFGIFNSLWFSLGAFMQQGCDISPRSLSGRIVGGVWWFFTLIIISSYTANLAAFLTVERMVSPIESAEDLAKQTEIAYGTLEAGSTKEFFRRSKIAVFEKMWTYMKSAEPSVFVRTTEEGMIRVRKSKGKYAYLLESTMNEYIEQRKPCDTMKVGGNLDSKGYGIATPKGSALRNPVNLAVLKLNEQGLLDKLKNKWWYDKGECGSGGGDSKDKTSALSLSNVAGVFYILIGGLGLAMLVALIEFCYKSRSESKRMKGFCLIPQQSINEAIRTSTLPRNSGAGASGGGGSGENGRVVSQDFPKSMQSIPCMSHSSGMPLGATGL
Chain of Glutamate receptor ionotropic, kainate 2 (Rattus norvegicus) (P42260 whole entry): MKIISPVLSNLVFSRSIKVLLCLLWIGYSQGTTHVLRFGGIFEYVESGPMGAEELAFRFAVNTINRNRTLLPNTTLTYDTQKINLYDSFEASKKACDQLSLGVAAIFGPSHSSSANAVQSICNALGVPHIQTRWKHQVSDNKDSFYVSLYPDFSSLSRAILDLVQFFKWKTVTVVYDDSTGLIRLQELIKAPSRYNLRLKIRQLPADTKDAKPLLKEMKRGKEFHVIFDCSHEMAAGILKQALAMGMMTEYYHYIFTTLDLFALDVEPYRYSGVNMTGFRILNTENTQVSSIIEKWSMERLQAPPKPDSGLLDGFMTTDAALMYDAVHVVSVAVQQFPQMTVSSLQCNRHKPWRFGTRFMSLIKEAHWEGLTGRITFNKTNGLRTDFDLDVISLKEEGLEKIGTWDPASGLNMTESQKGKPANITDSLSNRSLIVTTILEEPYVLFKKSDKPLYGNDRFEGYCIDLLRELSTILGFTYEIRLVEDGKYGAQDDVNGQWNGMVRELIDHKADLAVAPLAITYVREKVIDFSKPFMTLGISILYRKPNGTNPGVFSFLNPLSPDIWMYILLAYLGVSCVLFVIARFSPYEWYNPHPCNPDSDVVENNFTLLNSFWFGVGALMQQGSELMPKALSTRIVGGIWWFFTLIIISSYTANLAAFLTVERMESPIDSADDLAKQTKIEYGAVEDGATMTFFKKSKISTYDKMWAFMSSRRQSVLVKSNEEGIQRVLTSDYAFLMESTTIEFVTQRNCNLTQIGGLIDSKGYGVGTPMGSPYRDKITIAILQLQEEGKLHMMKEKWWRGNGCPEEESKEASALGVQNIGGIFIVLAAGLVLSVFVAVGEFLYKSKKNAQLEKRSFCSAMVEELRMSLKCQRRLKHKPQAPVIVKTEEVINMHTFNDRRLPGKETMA
Chain of Glutamate receptor ionotropic, NMDA 1/NMDA 2B (Q01097 whole entry, other chains not shown): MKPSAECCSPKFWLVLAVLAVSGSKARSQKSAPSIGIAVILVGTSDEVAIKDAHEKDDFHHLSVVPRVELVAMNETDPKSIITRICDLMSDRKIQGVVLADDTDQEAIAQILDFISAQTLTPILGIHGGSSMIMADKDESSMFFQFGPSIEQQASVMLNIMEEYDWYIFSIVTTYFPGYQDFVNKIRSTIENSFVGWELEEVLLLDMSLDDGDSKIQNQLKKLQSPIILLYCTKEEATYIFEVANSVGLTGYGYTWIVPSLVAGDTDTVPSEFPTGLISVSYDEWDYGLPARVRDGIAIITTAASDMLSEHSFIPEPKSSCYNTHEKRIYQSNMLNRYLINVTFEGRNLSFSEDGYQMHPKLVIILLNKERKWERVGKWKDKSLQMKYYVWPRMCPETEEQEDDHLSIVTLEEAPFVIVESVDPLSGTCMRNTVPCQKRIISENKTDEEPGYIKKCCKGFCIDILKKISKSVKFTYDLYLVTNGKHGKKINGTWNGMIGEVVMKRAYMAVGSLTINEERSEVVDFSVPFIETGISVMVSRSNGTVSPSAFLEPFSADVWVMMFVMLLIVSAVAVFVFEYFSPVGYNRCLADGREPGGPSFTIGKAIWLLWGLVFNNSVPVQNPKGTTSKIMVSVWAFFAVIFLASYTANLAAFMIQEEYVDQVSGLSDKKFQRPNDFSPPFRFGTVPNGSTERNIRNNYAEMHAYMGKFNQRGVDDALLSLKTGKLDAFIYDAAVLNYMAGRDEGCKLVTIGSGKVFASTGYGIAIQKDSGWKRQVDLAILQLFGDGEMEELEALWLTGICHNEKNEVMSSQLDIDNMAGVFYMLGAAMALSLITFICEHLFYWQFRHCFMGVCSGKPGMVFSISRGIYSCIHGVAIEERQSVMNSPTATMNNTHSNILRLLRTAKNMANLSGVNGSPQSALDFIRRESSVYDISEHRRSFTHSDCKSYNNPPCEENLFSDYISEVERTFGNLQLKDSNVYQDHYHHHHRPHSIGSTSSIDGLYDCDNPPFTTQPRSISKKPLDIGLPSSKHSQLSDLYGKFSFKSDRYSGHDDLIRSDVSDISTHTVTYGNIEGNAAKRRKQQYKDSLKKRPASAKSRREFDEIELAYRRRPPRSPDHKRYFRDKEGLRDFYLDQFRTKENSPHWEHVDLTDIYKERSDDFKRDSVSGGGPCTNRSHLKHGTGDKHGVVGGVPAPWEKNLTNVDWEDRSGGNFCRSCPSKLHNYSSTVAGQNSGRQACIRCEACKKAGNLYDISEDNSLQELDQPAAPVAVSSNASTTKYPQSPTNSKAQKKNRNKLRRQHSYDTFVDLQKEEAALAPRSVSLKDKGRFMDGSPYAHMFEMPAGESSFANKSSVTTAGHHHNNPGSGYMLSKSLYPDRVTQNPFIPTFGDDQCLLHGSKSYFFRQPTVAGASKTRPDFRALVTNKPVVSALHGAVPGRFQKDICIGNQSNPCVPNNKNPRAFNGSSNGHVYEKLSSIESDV

A word on the IC50: it is the concentration that inhibits the measured activity by half. On to `CS(=O)(=O)Nc1ccc(OCC(=O)NCCNc2ccc(Cl)c(Cl)c2)cc1`, for which the inhibition entry in data set [1] is “Active”. The results for the 50% inhibitory concentration (IC50) in data set [2], in [3] and in [7] were 0.057 µM, 563 µM and 0.036 µM, respectively. In the data set with Oocyte, the inhibition result was “inactive”. Further, the % response in data set [4] is 92%; in data set [5], 101%; in data set [6], 99%. For the same compound, on hERG (KCNH2), the inhibition at 10 µM is 43%. Also, in [8], the inhibition was determined as 88%.
